# In ChEMBL document CHEMBL1124064, “Synthesis and anticandidal properties of polyoxin L analogues containing alpha-amino fatty acids” (1988):
# How the values were obtained:
# [1] = tested on: Candida albicans; assay: Minimum inhibitory concentration against the growth of Candida albicans 124 strain; type: functional
# Procedure, shortened: (§1)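 Cells grown in yeast nitrogen base with ammonium sulfate (0.5%) as nitrogen source, 24-48 h at 37 °C. MIC is the lowest drug concentration producing 5% morphologically aberrant cells, scored by microscopy.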
# [2] = tested on: Candida albicans; assay: Percent inhibition of transport of (Met)3 into Candida albicans H-317; type: functional; set-up: concentration or dose not given beside the values
# Procedure, shortened: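 H-317 cells grown in yeast nitrogen base with isoleucine (0.5%) as nitrogen source, washed, and prewarmed 10 min at 37 °C in 2% glucose. Cells were mixed with pH 3.5 citrate (10 mM)-KH2PO4 (10 mM) buffer containing labeled trimethionine (2.9×10^-5 M, 1 μCi/μmol). Analogue was added at 10-fold molar excess. Filtered samples were taken at 0, 1, 2, 3 and 4 min and counted by scintillation; rate was expressed as nmol/mg dry cells/min.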
# [3] = tested on: Candida albicans; assay: Minimum inhibitory concentration against the growth of Candida albicans H-317 strain; type: functional; procedure, shortened: as §1
# [4] = tested on: Candida albicans; assay: Minimum inhibitory concentration against the growth of Candida albicans 124 NIK strain; type: functional; procedure, shortened: as §1
# [5] = target: Chitin synthase 1 (Candida albicans) (UniProt P23316); assay: (§2) Concentration at which chitin synthetase is inhibited by 50%
# Procedure, shortened: (§3)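 Mixed membrane (particulate) fraction from C. albicans H-317 was the enzyme source. Chitin synthetase activity was measured with and without polyoxin compounds as incorporation of N-acetylglucosamine into chitin. ID50 is the concentration giving 50% inhibition.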
# [6] = tested on: Candida albicans; assay: Percent inhibition of transport of (Leu)2 into Candida albicans H-317; type: functional; set-up: concentration or dose not given beside the values
# Procedure, shortened: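 H-317 cells grown in yeast nitrogen base with isoleucine (0.5%) as nitrogen source, harvested at 8×10^6 cells/mL, and washed. Cells in 2% glucose were warmed 10 min at 37 °C, then mixed with pH 5.5 citrate (10 mM)-KH2PO4 (10 mM) buffer containing labeled dileucine (5.6×10^-5 M, 44 μCi/μmol). Analogue was present at 10-fold molar excess. Samples were filtered at 0-4 min and counted; uptake rate was expressed as nmol/mg dry weight/min.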
# [7] = target: Chitin synthase 1 (Candida albicans) (UniProt P23316); assay: as §2; type: functional; procedure, shortened: as §3
# [8] = tested on: Candida albicans; assay: Compound was tested for hydrolysis by Candida albicans H-317 extract; (+) Indicates compound was hydrolyzed by C. albicans H-317 extract; type: functional
# Procedure, shortened: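 Cell extract of C. albicans H-317 (100 μL at 200 μg protein/mL) incubated at 37 °C with polyoxin compound (100 μL of 1 μg/mL) plus 300 μL water. Hydrolysis monitored by reversed-phase HPLC, absorbance at 254 nm.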
# [9] = Candida albicans, read-out: MIC
# Chitin synthase 1 (Candida albicans), sequence (P23316 whole entry, looked up): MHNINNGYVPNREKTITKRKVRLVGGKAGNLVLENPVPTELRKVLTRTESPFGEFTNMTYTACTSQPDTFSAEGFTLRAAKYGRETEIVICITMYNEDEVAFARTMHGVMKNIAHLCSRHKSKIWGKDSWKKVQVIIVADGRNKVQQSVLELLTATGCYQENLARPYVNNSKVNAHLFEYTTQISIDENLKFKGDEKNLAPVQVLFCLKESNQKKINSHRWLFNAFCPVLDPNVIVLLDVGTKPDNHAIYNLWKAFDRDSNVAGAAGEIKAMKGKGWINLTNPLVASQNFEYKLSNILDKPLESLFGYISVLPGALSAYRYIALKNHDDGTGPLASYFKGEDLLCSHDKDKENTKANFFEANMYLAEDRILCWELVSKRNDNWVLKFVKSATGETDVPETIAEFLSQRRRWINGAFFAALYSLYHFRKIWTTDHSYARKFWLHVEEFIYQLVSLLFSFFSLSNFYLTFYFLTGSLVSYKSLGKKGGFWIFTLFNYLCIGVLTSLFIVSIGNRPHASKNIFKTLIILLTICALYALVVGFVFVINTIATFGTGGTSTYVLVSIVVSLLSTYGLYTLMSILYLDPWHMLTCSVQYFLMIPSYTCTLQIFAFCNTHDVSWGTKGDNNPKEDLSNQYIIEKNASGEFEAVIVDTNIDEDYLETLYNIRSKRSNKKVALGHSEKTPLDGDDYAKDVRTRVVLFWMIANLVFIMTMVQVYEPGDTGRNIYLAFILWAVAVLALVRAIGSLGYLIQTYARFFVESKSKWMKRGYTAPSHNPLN
SMILES,"MIC [1, 9] [µg/mL]","MIC [3, 9] [µg/mL]","MIC [4, 9] [µg/mL]",ID50 [5] [µg/mL],Inhibition [2] [%],Inhibition [6] [%],also measured
CCCCCCCCCCCCCCC(N)C(=O)NC(C(=O)O)[C@H]1O[C@@H](n2ccc(=O)[nH]c2=O)[C@H](O)[C@@H]1O (stereo in doubt; 5b) [listing 1 of 2 here],> 320,> 320,> 320,,10,83,
CCCCCCCCCCCCCCC(N)C(=O)NC(C(=O)O)[C@H]1O[C@@H](n2ccc(=O)[nH]c2=O)[C@H](O)[C@@H]1O (stereo in doubt; 5a) [listing 1 of 2 here],,,,,,56,
CCCCCCCCCCCCCCC(N)C(=O)NC(C(=O)O)[C@H]1O[C@@H](n2ccc(=O)[nH]c2=O)[C@H](O)[C@@H]1O (stereo in doubt; 5b) [listing 2 of 2 here],,,,10,,,
NC(=O)OCC(O)C(O)C(N)C(=O)NC(C(=O)O)[C@H]1O[C@@H](n2cc(C(=O)O)c(=O)[nH]c2=O)[C@H](O)[C@@H]1O (stereo partly drawn),320,640,320,2,10,5,
NC(C(=O)O)[C@H]1O[C@@H](n2ccc(=O)[nH]c2=O)[C@H](O)[C@@H]1O (stereo partly drawn),> 640,> 640,> 640,,3,,ID50 [7]: > 100 µg/mL
CCCCCCC(N)C(=O)NC(C(=O)O)[C@H]1O[C@@H](n2ccc(=O)[nH]c2=O)[C@H](O)[C@@H]1O (stereo in doubt; 3b) [listing 1 of 2 here],,,,,10,14,MIC [1]: >320 µg/mL; MIC [3]: >320 µg/mL; MIC [4]: >320 µg/mL

# More lines, main results first:
"MIC [1, 9] [µg/mL]","MIC [3, 9] [µg/mL]","MIC [4, 9] [µg/mL]",ID50 [5] [µg/mL],SMILES,Inhibition [2] [%],Inhibition [6] [%],also measured
40,80,80,0.3,CCCCCCCCCCC(N)C(=O)NC(C(=O)O)[C@H]1O[C@@H](n2ccc(=O)[nH]c2=O)[C@H](O)[C@@H]1O (stereo partly drawn),0,87,
,,,> 100,CCCCCCCCCCCCCCC(N)C(=O)NC(C(=O)O)[C@H]1O[C@@H](n2ccc(=O)[nH]c2=O)[C@H](O)[C@@H]1O (stereo in doubt; 5a) [listing 2 of 2 here],,,
,,,2,CCCCCCC(N)C(=O)NC(C(=O)O)[C@H]1O[C@@H](n2ccc(=O)[nH]c2=O)[C@H](O)[C@@H]1O (stereo in doubt; 3a) [listing 1 of 2 here],,,Hydrolysis [8]: (+)
,,,> 50,CCCCCCC(N)C(=O)NC(C(=O)O)[C@H]1O[C@@H](n2ccc(=O)[nH]c2=O)[C@H](O)[C@@H]1O (stereo in doubt; 3b) [listing 2 of 2 here],,,
,160,640,,CCCCCCC(N)C(=O)NC(C(=O)O)[C@H]1O[C@@H](n2ccc(=O)[nH]c2=O)[C@H](O)[C@@H]1O (stereo in doubt; 3a) [listing 2 of 2 here],6,71,MIC [1]: 80 µg/mL
